Key:
[1] = system: ai5γ intron with short exons (SE RNA); assay: Radioanalytic self-splicing assay; format: biochemical, S. cerevisiae; conditions: relative to lead compound; IC50 and Ki assays
Method in brief: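 Internally ³²P-labelled ai5γ precursor with short exons (2 nM) self-spliced at 30 °C with a range of test compound concentrations. Buffer was 50 mM MOPS pH 7.5, 8 mM MgCl₂, 100 mM KCl. First-order splicing rates were fitted to k_obs = k_max/(1+[I]/K_i) to give K_i. Each determination was repeated 2–4 times; mean ± s.e.m.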

[2] = system: COX1 aI5γ group II intron; assay: Analysis of splicing in S. cerevisiae by qRT-PCR; format: cell-based; conditions: S. cerevisiae in YPGE, 4 h; 19 64 μg/mL, 18 32 μg/mL, 12 32 μg/mL, 3 64 μg/mL
[3] = system: ai5γ group II intron (D135 ribozyme); assay: Fluorescent D135 ribozyme cleavage assay; format: biochemical, S. cerevisiae; conditions: compared with the parental molecule 7
[4] = system: S. cerevisiae wild-type (NP40–36a) and intronless (XPM46) strains; assay: S. cerevisiae growth assays, wild-type vs mtDNA intronless strain; format: cell-based; conditions: YPGE medium, 64 or 128 μg/mL
Method in brief: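 Wild-type NP40–36a and mtDNA intronless XPM46 strains were grown overnight with shaking to mid-log phase in YPGE at 30 °C. Equal cell numbers were serially diluted 1:5 and plated on YPD or YPGE. Plates held DMSO or test compound at 64 or 128 µg/mL final. Plates grew at 30 °C for 1 day (YPD), 2 days (YPGE with DMSO) or 18 days (YPGE with compound). Done twice.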

In vitro inhibitory activity in SAR (in words) [1]	SMILES	Splicing of COX1 aI5γ group II intron in vivo (unspliced precursor, qRT-PCR) [2]	other results
inactivated	O=C1/C(=C/c2ccc(O)c(O)c2)Oc2cc(O)cc(O)c21 [Compound 2]	–	–
–	O=C1/C(=C/c2cc(O)cc(O)c2)Oc2cc(O)cc(O)c21 [Compound 3]	inactive	–
–	O=C(c1cc(O)c(O)c(O)c1)c1cc2ccccc2o1 [Compound 9]	–	Increase in in vitro potency [3]: 2 fold
substantial loss of activity	COc1ccc(CNC(=O)c2cc(O)c(O)c(O)c2)cc1OC [Compound 10]	–	–
substantial loss of activity	CCCCNS(=O)(=O)c1ccc(-c2ccc(-c3nc(-c4cc(O)c(O)c(O)c4)cs3)cc2)cc1 [Compound 11]	–	–
–	Cc1ccncc1-c1ccc2oc(C(=O)c3cc(O)c(O)c(O)c3)cc2c1 [Compound 12]	inhibit splicing	–
–	CC(=O)c1ccc(-c2ccc3oc(C(=O)c4cc(O)c(O)c(O)c4)cc3c2)cc1 [Compound 18]	inhibit splicing	Growth of intronless strain versus wild-type strain in presence of compound [4]: much more resistant
